Data: ChEMBL document CHEMBL1141165, “Novel 8-substituted dipyridodiazepinone inhibitors with a broad-spectrum of activity against HIV-1 strains resistant to non-nucleoside reverse transcriptase inhibitors” (J Med Chem, 2005)

Experiments:
[1] = target: T1, Human immunodeficiency virus type 1 reverse transcriptase (Human immunodeficiency virus 1, UniProt Q72547, K103N/Y181C); test: Effective concentration towards HIV-1 K103N/Y181C mutant reverse transcriptase activity by 50% measured in cellular assay
Summary of the method: (§1)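 C8166 T-lymphocytes infected at MOI 0.001 with HIV-1 carrying wild-type or mutant RT, then grown 3 days with serial compound dilutions in RPMI 1640 + 10% FBS, 10 μg/mL gentamycin, 10 μM β-mercaptoethanol (also the diluent). Supernatant pooled from eight replica wells; extracellular p24 measured by HIV-1 p24 antigen kit.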

[2] = target: T2, Human immunodeficiency virus type 1 reverse transcriptase (Human immunodeficiency virus 1, UniProt Q72547); test: Inhibitory activity of compound dissolved in DMSO was determined against HIV-1 wild type reverse transcriptase (1-2 nM) by using [3H]dGTP (71 nM) as substrate, 50 mM Tris/HCl buffer, pH 7.8, incubated for 1 h at 37 degrees C
Summary of the method: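 Wild-type RT preincubated 15 min at room temperature with inhibitor. Final reaction: Tris/HCl 50 mM pH 7.8, NaCl 60 mM, MgCl2 2 mM, DTT 6 mM, GSH 2 mM, Chaps 0.02%, DMSO 3%, poly rC 179 nM, biotin-dG15 18 nM, dGTP 288 nM, 3H-dGTP 71 nM, enzyme 1–2 nM, inhibitor 10 μM–0.5 nM. Run 1 h at 37 °C, EDTA-quenched, read with streptavidin SPA beads.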

[3] = target: T2, Human immunodeficiency virus type 1 reverse transcriptase; test: Effective concentration towards HIV-1 wild type reverse transcriptase activity by 50% measured in cellular assay
Summary of the method: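 C8166 T-lymphocytes infected at MOI 0.001 with wild-type HIV-1, then cultured 3 days with serial compound dilutions in RPMI 1640 containing 10% FBS, gentamycin and 10 μM β-mercaptoethanol. Supernatants pooled from eight replicate wells. Extracellular p24 measured by antigen immunoassay.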

[4] = target: T1, Human immunodeficiency virus type 1 reverse transcriptase; test: Inhibitory activity of compound dissolved in DMSO was determined against HIV-1 (K103N/Y181C) mutant reverse transcriptase (1-2 nM) by using [3H]-dGTP (71 nM) as substrate, 50 mM Tris/HCl buffer, pH 7.8, incubated for 1 hr at 37 degrees C
Summary of the method: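 RT at ≈3 nM preincubated 15 min at room temperature with inhibitor, then substrate added. Final mix: 50 mM Tris/HCl pH 7.8, 60 mM NaCl, 2 mM MgCl2, 6 mM DTT, 2 mM GSH, 0.02% Chaps, 3% DMSO, 179 nM poly rC, 18 nM biotin-dG15, 288 nM dGTP, 71 nM 3H-dGTP, 1–2 nM enzyme, inhibitor 10 μM–0.5 nM. Reaction 1 h at 37 °C, quenched with EDTA plus streptavidin SPA beads, CsCl added, scintillation counted.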

C8166 [5] = test: Inhibition of HIV replication in T-lymphocyte cell line C8166 infected with V106A mutant reverse transcriptase upon incubation with the compound for 3 days; format: functional, Homo sapiens; summary of the method: as §1
C8166 [6] = test: Inhibition of HIV replication in T-lymphocyte cell line C8166 infected with K103N/P225H mutant reverse transcriptase upon incubation with the compound for 3 days; format: functional, Homo sapiens; summary of the method: as §1
C8166 [7] = test: Inhibition of HIV replication in T-lymphocyte cell line C8166 infected with K103N/L100I mutant reverse transcriptase upon incubation with the compound for 3 days; format: functional, Homo sapiens; summary of the method: as §1
C8166 [8] = test: Inhibition of HIV replication in T-lymphocyte cell line C8166 infected with K103N/V108I mutant reverse transcriptase upon incubation with the compound for 3 days; format: functional, Homo sapiens; summary of the method: as §1
C8166 [9] = test: Inhibition of HIV replication in T-lymphocyte cell line C8166 infected with Y188L mutant reverse transcriptase upon incubation with the compound for 3 days; format: functional, Homo sapiens; summary of the method: as §1
[10] = Bioavailability is determined in monkey after oral administration at 5 mg/kg; details: cercopithecidae, in vivo
[11] = Half-life is determined in dog after intravenous administration 1 mg/kg; format: ADME, organism-based, Canis lupus familiaris; design: dose 1 mg/kg, route intravenous; details: in vivo
Summary of the method: (§2)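 Intravenous bolus at 1 mg/kg to overnight-fasted male Sprague-Dawley rats, beagle dogs or rhesus monkeys. Vehicle: N,N-dimethylacetamide/0.9% aqueous NaCl (30:70). Animals restrained during sampling. Plasma extracts analysed by HPLC. Parameters derived by noncompartmental analysis.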

Cytochrome P450 3A4 [12] = target: T3, Cytochrome P450 3A4 (Homo sapiens, UniProt P08684); test: Inhibitory concentration (1.5 mM) against human CYP450 3A4 dissolved in acetonitrile/methanol using 7-Benzyloxy-quinoline (BQ) as fluorogenic substrate
T3 sequence (P08684 whole entry): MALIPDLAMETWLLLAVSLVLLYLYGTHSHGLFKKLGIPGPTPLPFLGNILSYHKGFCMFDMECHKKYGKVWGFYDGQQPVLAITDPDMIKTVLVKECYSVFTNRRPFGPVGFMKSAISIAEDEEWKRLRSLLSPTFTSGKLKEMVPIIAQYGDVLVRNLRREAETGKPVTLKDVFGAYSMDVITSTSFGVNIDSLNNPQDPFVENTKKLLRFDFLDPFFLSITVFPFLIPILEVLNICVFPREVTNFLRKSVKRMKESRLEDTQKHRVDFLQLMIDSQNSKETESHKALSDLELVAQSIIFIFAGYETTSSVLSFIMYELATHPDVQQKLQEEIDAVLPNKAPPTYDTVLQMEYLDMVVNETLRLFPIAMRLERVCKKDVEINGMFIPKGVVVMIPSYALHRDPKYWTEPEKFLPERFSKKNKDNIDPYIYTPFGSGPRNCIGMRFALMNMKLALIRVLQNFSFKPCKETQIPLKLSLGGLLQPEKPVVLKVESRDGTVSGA

Cytochrome P450 2C9 = Cytochrome P450 2C9 (Homo sapiens, UniProt P11712)
Cytochrome P450 2C9, sequence (P11712 whole entry): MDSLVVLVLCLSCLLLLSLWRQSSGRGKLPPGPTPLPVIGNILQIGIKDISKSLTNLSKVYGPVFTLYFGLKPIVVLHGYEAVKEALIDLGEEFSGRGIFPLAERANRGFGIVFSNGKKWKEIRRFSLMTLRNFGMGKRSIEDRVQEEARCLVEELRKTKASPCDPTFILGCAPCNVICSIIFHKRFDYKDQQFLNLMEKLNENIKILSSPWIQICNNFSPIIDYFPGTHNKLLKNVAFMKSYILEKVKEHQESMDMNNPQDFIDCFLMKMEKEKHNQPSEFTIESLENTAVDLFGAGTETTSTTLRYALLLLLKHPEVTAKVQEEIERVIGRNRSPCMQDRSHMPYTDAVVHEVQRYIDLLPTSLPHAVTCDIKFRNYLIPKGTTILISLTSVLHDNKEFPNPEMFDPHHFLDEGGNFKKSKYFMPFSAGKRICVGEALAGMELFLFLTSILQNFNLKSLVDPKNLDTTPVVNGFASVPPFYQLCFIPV

[13] = Concentration maximum is determined in rat after oral administration at 5 mg/kg; details: in vivo
[14] = Bioavailability is determined in dog after oral administration 5 mg/kg; details: in vivo
[15] = Bioavailability is determined in rat after oral administration at 5 mg/kg; details: in vivo
[16] = Clearance is determined in monkey after intravenous administration 1 mg/kg; format: ADME, organism-based; design: dose 1 mg/kg, route intravenous; details: cercopithecidae, in vivo; summary of the method: as §2
[17] = Concentration maximum is determined in dog after oral administration 5 mg/kg; details: in vivo
[18] = Area under curve is determined in dog after oral administration 5 mg/kg; details: in vivo
[19] = Steady state volume of distribution is determined in dog after intravenous administration 1 mg/kg; format: ADME, organism-based, Canis lupus familiaris; design: dose 1 mg/kg, route intravenous; details: in vivo, read-out: Vss; summary of the method: as §2
[20] = Clearance is determined in rat after intravenous administration at 1 mg/kg; format: ADME, organism-based; design: dose 1 mg/kg, route intravenous; details: in vivo; summary of the method: as §2
Caco-2 = test: Caco-2 permeability upon incubation at 37 degrees C for 180 minutes; format: functional, Homo sapiens
Summary of the method: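 Cells grown on 12-well Transwell membranes and exposed to test solution for 180 min at 37 °C. Receiving-side (basolateral, A to B) samples analysed by HPLC. Apparent permeability = (ΔQ/Δt)/(A·C0), where ΔQ/Δt is the transport rate, A the monolayer area and C0 the initial donor concentration.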

[21] = Area under curve is determined in monkey after oral administration at 5 mg/kg; details: cercopithecidae, in vivo
[22] = Steady state volume of distribution in rat after intravenous administration 1 mg/kg; format: ADME, organism-based; design: dose 1 mg/kg, route intravenous; details: in vivo, read-out: Vss; summary of the method: as §2
[23] = Maximum concentration is determined in monkey after oral administration at 5 mg/kg; details: cercopithecidae, in vivo
in vitro = details: male, human, liver microsomes
[24] = Half-life is determined in rat after intravenous administration at 1 mg/kg; format: ADME, organism-based; design: dose 1 mg/kg, route intravenous; details: in vivo; summary of the method: as §2
Cytochrome P450 2C19 = Cytochrome P450 2C19 (Homo sapiens, UniProt P33261); test: Inhibitory concentration (1.5 mM) against human CYP450 2C19 dissolved in acetonitrile/methanol
Cytochrome P450 2C19, sequence (P33261 whole entry): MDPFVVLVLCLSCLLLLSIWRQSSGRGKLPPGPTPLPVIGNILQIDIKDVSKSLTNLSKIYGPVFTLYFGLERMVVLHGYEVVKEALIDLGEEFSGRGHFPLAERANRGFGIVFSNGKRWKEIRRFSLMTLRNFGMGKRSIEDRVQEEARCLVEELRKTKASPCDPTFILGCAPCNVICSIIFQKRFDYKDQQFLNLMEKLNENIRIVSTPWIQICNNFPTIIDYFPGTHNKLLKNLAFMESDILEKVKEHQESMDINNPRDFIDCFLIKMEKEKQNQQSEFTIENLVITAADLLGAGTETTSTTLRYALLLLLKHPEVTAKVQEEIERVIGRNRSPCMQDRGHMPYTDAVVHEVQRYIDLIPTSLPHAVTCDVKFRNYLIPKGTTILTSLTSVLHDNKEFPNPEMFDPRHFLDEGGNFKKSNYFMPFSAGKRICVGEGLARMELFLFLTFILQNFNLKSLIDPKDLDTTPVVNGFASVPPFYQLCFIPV

Cytochrome P450 3A4 [25] = target: T3, Cytochrome P450 3A4
Cytochrome P450 1A2 = target: T4, Cytochrome P450 1A2 (Homo sapiens, UniProt P05177); test: Inhibitory concentration (1.5 mM) against human CYP450 1A2 dissolved in acetonitrile/methanol
T4 sequence (P05177 whole entry): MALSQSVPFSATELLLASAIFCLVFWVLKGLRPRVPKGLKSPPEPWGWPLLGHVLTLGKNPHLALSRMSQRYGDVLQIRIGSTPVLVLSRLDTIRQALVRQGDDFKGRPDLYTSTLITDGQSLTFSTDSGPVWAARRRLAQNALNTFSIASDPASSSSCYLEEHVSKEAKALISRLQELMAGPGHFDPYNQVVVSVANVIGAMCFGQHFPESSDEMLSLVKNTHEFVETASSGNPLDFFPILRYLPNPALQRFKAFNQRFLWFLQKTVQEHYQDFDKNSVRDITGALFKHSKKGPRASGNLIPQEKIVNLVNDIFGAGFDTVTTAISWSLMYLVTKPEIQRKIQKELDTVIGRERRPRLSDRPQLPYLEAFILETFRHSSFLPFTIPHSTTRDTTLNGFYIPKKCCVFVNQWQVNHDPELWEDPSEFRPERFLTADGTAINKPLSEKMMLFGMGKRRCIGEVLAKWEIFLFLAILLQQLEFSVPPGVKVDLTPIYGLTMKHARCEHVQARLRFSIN

[26] = Area under curve is determined in rat after oral administration at 5 mg/kg; details: in vivo
[27] = Steady state volume of distribution is determined in monkey after intravenous administration at 1 mg/kg; format: ADME, organism-based; design: dose 1 mg/kg, route intravenous; details: cercopithecidae, in vivo, read-out: Vss; summary of the method: as §2
[28] = Half-life is determined in monkey after intravenous administration at 1 mg/kg; format: ADME, organism-based; design: dose 1 mg/kg, route intravenous; details: cercopithecidae, in vivo; summary of the method: as §2
Cytochrome P450 2D6 = Cytochrome P450 2D6 (Homo sapiens, UniProt P10635); test: Inhibitory concentration (1.5 mM) against human CYP450 2D6 dissolved in acetonitrile/methanol
Cytochrome P450 2D6, sequence (P10635 whole entry): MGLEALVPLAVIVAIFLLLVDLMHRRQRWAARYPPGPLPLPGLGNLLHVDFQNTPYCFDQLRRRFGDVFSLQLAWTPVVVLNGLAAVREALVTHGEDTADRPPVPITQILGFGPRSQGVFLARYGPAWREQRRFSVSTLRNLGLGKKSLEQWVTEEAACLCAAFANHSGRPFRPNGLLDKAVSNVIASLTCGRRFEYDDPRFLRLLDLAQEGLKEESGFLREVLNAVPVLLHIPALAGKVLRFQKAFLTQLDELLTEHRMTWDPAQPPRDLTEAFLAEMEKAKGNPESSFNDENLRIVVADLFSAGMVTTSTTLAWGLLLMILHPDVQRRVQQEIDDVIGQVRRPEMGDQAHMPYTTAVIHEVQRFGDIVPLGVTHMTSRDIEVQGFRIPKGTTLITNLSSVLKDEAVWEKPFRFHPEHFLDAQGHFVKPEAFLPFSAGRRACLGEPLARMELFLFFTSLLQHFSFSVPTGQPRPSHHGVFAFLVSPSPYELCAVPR

[29] = Clearance is determined in dog after intravenous administration at 1 mg/kg; format: ADME, organism-based, Canis lupus familiaris; design: dose 1 mg/kg, route intravenous; details: in vivo; summary of the method: as §2

## CCN1c2ncc(CCOc3ccc(C(=O)O)cc3C)cc2C(=O)N(C)c2ccc(C)nc21
[1]
  EC50: 33 nM
[2]
  IC50: 19 nM
[3]
  EC50: 1.3 nM
[4]
  IC50: 280 nM

## CCc1cc(C(=O)O)ccc1OCCc1cnc2c(c1)C(=O)N(C)c1cccnc1N2CC
[1]
  EC50: 24 nM
[2]
  IC50: 19 nM
[3]
  EC50: 2.2 nM
[4]
  IC50: 430 nM

## CCN1c2ncc(CCOc3ccc(C(=O)O)cc3C)cc2C(=O)N(C)c2ccc(F)nc21
C8166 [5]
  Antiviral activity: 27 nM
[1]
  EC50: 14 nM
[2]
  IC50: 15 nM
[3]
  EC50: 1.5 nM
[4]
  IC50: 150 nM
C8166 [6]
  Antiviral activity: 2 nM
C8166 [7]
  Antiviral activity: 3 nM
C8166 [8]
  Antiviral activity: 4 nM
C8166 [9]
  Antiviral activity: 27 nM

## CCN1c2ncc(CCOc3ccc(C(=O)O)cc3C)cc2C(=O)N(C)c2ccc(OC)nc21
[1]
  EC50: 15 nM
[2]
  IC50: 15 nM
[3]
  EC50: 1.9 nM
[4]
  IC50: 300 nM

## CCN1c2ncc(CCOc3cccc4c(C(=O)O)cccc34)cc2C(=O)N(C)c2cccnc21
[2]
  IC50: 60 nM
[4]
  IC50: 550 nM

## CCN1c2ncc(CCOc3ccc4cc(C(=O)O)ccc4c3)cc2C(=O)N(C)c2cccnc21
[2]
  IC50: 14 nM
[4]
  IC50: 1100 nM

## CCN1c2ncc(CCOc3ccc(C(=O)O)cc3C)cc2C(=O)N(C)c2cccnc21
[10]
  bioavailability: 43%
[11]
  half-life: 5.9 h
Cytochrome P450 3A4 [12]
  IC50: > 30000 nM
Cytochrome P450 2C9
  IC50: 10000 nM
[13]
  Cmax: 6.5 µM
[14]
  bioavailability: 115%
[15]
  bioavailability: 46%
[16]
  clearance: 24 mL/min/kg
C8166 [5]
  Antiviral activity: 36 nM
[17]
  Cmax: 16 µM
[1]
  EC50: 15 nM
[2]
  IC50: 17 nM
[3]
  EC50: 1.6 nM
[18]
  AUC: 20 uMh
[19]
  Vd: 2.5 L/kg
[20]
  clearance: 7.1 mL/min/kg
[4]
  IC50: 221 nM
Caco-2
  Caco-2 A-B: 2.75e-05 cm/s
[21]
  AUC: 3.4 uMh
[22]
  Vd: 4.6 L/kg
[23]
  Cmax: 1.5 µM
In vitro
  half-life at 10 µM: 2.23 h
[24]
  half-life: 11 h
Cytochrome P450 2C19
  IC50: 2000 nM
Cytochrome P450 3A4 [25]
  IC50: 24000 nM
Cytochrome P450 1A2
  IC50: > 30000 nM
C8166 [6]
  Antiviral activity: 5 nM
[26]
  AUC: 12 uMh
[27]
  Vd: 1 L/kg
C8166 [7]
  Antiviral activity: 4 nM
[28]
  half-life: 1.3 h
Cytochrome P450 2D6
  IC50: > 30000 nM
C8166 [8]
  Antiviral activity: 5 nM
[29]
  clearance: 10 mL/min/kg
C8166 [9]
  Antiviral activity: 172 nM
